Measurements: ChEMBL document CHEMBL5724801, “EUbOPEN Chemogenomics Library - Multiplex” (2024)
Values joined by “and” are separate entries in the source; they are usually repeats but may differ in a detail not shown here. Equal entries are not always repeated.

Tested on: U2OS
Assay: Multiplex assay against U2OS
Format: toxicity, cell-based
Conditions: human
Summary of the method: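 Cells were classed with CellPathfinder machine-learning gating, first as Hoechst high-intensity objects or normal cells, then (normal cells) as healthy, pyknosed or fragmented nuclei, and finally (pyknosed cells) as mitotic or apoptotic. Staining of live cells at seeding used Hoechst33342, BioTracker Green Microtubule Cytoskeleton Dye, MitoTracker Red and Annexin V Alexa Fluor 680, with imaging on a CQ1 microscope at 37°C and 5% CO2 after compound addition. Tubulin, mitochondrial-mass and membrane-permeability phenotypes are per cents of healthy-nucleus cells.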

[1] = 12 h, 1 µM, compound concentration 1 uM
[2] = 12 h, 10 µM, compound concentration 10 uM
[3] = 24 h, 1 µM, compound concentration 1 uM
[4] = 24 h, 10 µM, compound concentration 10 uM
[5] = 48 h, 1 µM, compound concentration 1 uM
[6] = 48 h, 10 µM, compound concentration 10 uM

**Q.** Which results are given for `C[C@@H]1C[C@H]2[C@@H]3CCC4=CC(=O)C=C[C@]4(C)[C@@]3(F)[C@@H](O)C[C@]2(C)[C@@]1(O)C(=O)CO` [DEXAMETHASONE]?
**A.** Population Apoptotic (%) [1]: 77% and 80%; Population Fragmented Nuclei (%) [1]: 21% and 20%; Population Healthy Nuclei (%) [1]: 70% and 75%; Population Hoechst High Intensity Objects (%) [1]: 2% and 0%; Population Membrane Permeable-Phenotype (%) [1]: 2% and 4%; Population Mitochondria Different-Phenotype (%) [1]: 0% and 1%; Population Mitotic Cells (%) [1]: 22% and 20%; Population Normal (%) [1]: 97% and 99%; Population Pyknosed Nuclei (%) [1]: 7% and 4%; Population Tubulin-Different-Phenotype (%) [1]: 1% and 3%; Total Cell Count [1]: 238 and 124; Population Apoptotic (%) [2]: 80% and 84%; Population Fragmented Nuclei (%) [2]: 20% and 16%; Population Healthy Nuclei (%) [2]: 69% and 76%; Population Hoechst High Intensity Objects (%) [2]: 2% and 0%; Population Membrane Permeable-Phenotype (%) [2]: 6% and 7%; Population Mitochondria Different-Phenotype (%) [2]: 1% and 2%; Population Mitotic Cells (%) [2]: 19% and 15%; Population Normal (%) [2]: 97% and 100%; Population Pyknosed Nuclei (%) [2]: 9% and 7%; Population Tubulin-Different-Phenotype (%) [2]: 2% and 3%; Total Cell Count [2]: 319; Population Apoptotic (%) [3]: 96% and 90%; Population Fragmented Nuclei (%) [3]: 19% and 18%; Population Healthy Nuclei (%) [3]: 71% and 73%; Population Hoechst High Intensity Objects (%) [3]: 2%; Population Membrane Permeable-Phenotype (%) [3]: 4% and 6%; Population Mitochondria Different-Phenotype (%) [3]: 2% and 0%; Population Mitotic Cells (%) [3]: 4% and 9%; Population Normal (%) [3]: 97%; Population Pyknosed Nuclei (%) [3]: 8% and 7%; Population Tubulin-Different-Phenotype (%) [3]: 2% and 4%; Total Cell Count [3]: 288; Population Apoptotic (%) [4]: 82% and 75%; Population Fragmented Nuclei (%) [4]: 17% and 14%; Population Healthy Nuclei (%) [4]: 74% and 79%; Population Hoechst High Intensity Objects (%) [4]: 1% and 0%; Population Membrane Permeable-Phenotype (%) [4]: 6%; Population Mitochondria Different-Phenotype (%) [4]: 0% and 2%; Population Mitotic Cells (%) [4]: 17% and 25%; Population Normal (%) [4]: 98% and 99%; Population Pyknosed Nuclei (%) [4]: 7% and 5%; Population Tubulin-Different-Phenotype (%) [4]: 2%; Total Cell Count [4]: 378 and 219; Population Apoptotic (%) [5]: 84% and 71%; Population Fragmented Nuclei (%) [5]: 20% and 17%; Population Healthy Nuclei (%) [5]: 72% and 74%; Population Hoechst High Intensity Objects (%) [5]: 1% and 2%; Population Membrane Permeable-Phenotype (%) [5]: 1% and 3%; Population Mitochondria Different-Phenotype (%) [5]: 1% and 3%; Population Mitotic Cells (%) [5]: 16% and 28%; Population Normal (%) [5]: 98% and 97%; Population Pyknosed Nuclei (%) [5]: 6% and 7%; Population Tubulin-Different-Phenotype (%) [5]: 0% and 4%; Total Cell Count [5]: 391 and 186; Population Apoptotic (%) [6]: 92% and 86%; Population Fragmented Nuclei (%) [6]: 14% and 16%; Population Healthy Nuclei (%) [6]: 77% and 76%; Population Hoechst High Intensity Objects (%) [6]: 2%; Population Membrane Permeable-Phenotype (%) [6]: 4% and 5%; Population Mitochondria Different-Phenotype (%) [6]: 1% and 0%; Population Mitotic Cells (%) [6]: 7% and 13%; Population Normal (%) [6]: 97%; Population Pyknosed Nuclei (%) [6]: 8% and 7%; Population Tubulin-Different-Phenotype (%) [6]: 1%; Total Cell Count [6]: 497 and 294

**Q.** Which results are given for `Cl.NCCc1ccc(O)c(O)c1` [DOPAMINE HYDROCHLORIDE]?
**A.** Population Apoptotic (%) [1]: 100% and 83%; Population Fragmented Nuclei (%) [1]: 23% and 15%; Population Healthy Nuclei (%) [1]: 67% and 72%; Population Hoechst High Intensity Objects (%) [1]: 3% and 1%; Population Membrane Permeable-Phenotype (%) [1]: 5% and 8%; Population Mitochondria Different-Phenotype (%) [1]: 1% and 2%; Population Mitotic Cells (%) [1]: 0% and 16%; Population Normal (%) [1]: 96% and 98%; Population Pyknosed Nuclei (%) [1]: 9% and 11%; Population Tubulin-Different-Phenotype (%) [1]: 2% and 5%; Total Cell Count [1]: 237 and 104; Population Apoptotic (%) [2]: 80% and 75%; Population Fragmented Nuclei (%) [2]: 21% and 18%; Population Healthy Nuclei (%) [2]: 65% and 76%; Population Hoechst High Intensity Objects (%) [2]: 3% and 0%; Population Membrane Permeable-Phenotype (%) [2]: 2% and 4%; Population Mitochondria Different-Phenotype (%) [2]: 1%; Population Mitotic Cells (%) [2]: 20% and 25%; Population Normal (%) [2]: 96% and 100%; Population Pyknosed Nuclei (%) [2]: 12% and 4%; Population Tubulin-Different-Phenotype (%) [2]: 1%; Total Cell Count [2]: 204 and 95; Population Apoptotic (%) [3]: 90% and 80%; Population Fragmented Nuclei (%) [3]: 18% and 14%; Population Healthy Nuclei (%) [3]: 69% and 77%; Population Hoechst High Intensity Objects (%) [3]: 4% and 1%; Population Membrane Permeable-Phenotype (%) [3]: 7% and 4%; Population Mitochondria Different-Phenotype (%) [3]: 2% and 1%; Population Mitotic Cells (%) [3]: 10% and 20%; Population Normal (%) [3]: 95% and 98%; Population Pyknosed Nuclei (%) [3]: 11% and 7%; Population Tubulin-Different-Phenotype (%) [3]: 5% and 2%; Total Cell Count [3]: 263 and 132; Population Apoptotic (%) [4]: 92% and 87%; Population Fragmented Nuclei (%) [4]: 18% and 15%; Population Healthy Nuclei (%) [4]: 70% and 77%; Population Hoechst High Intensity Objects (%) [4]: 2% and 0%; Population Membrane Permeable-Phenotype (%) [4]: 4% and 1%; Population Mitochondria Different-Phenotype (%) [4]: 0%; Population Mitotic Cells (%) [4]: 8% and 12%; Population Normal (%) [4]: 97% and 99%; Population Pyknosed Nuclei (%) [4]: 10% and 7%; Population Tubulin-Different-Phenotype (%) [4]: 1%; Total Cell Count [4]: 245 and 111; Population Apoptotic (%) [5]: 90% and 89%; Population Fragmented Nuclei (%) [5]: 17% and 14%; Population Healthy Nuclei (%) [5]: 70% and 73%; Population Hoechst High Intensity Objects (%) [5]: 2%; Population Membrane Permeable-Phenotype (%) [5]: 5% and 7%; Population Mitochondria Different-Phenotype (%) [5]: 3% and 4%; Population Mitotic Cells (%) [5]: 9% and 10%; Population Normal (%) [5]: 97%; Population Pyknosed Nuclei (%) [5]: 11%; Population Tubulin-Different-Phenotype (%) [5]: 4% and 3%; Total Cell Count [5]: 363 and 172; Population Apoptotic (%) [6]: 85% and 100%; Population Fragmented Nuclei (%) [6]: 18% and 14%; Population Healthy Nuclei (%) [6]: 66% and 76%; Population Hoechst High Intensity Objects (%) [6]: 2% and 1%; Population Membrane Permeable-Phenotype (%) [6]: 7% and 2%; Population Mitochondria Different-Phenotype (%) [6]: 3% and 2%; Population Mitotic Cells (%) [6]: 14% and 0%; Population Normal (%) [6]: 97% and 98%; Population Pyknosed Nuclei (%) [6]: 14% and 8%; Population Tubulin-Different-Phenotype (%) [6]: 5% and 2%; Total Cell Count [6]: 338 and 179
